These results are taken from ChEMBL document CHEMBL2406916, “7-Hydroxy-(E)-3-phenylmethylene-chroman-4-one analogues as efflux pump inhibitors against Mycobacterium smegmatis mc² 155” (2013).

Assay [1] concerns Mycolicibacterium smegmatis. Nature of the assay: Antimicrobial activity against Mycobacterium smegmatis MC2 155 ATCC 700084 at 62.5 mg/L after 72 hrs by MTT assay in presence of EtBr. It counts as functional.
In assay [2] the test system is Mycolicibacterium smegmatis. The assay is described as follows: Antimicrobial activity against Mycobacterium smegmatis MC2 155 ATCC 700084 after 72 hrs by MTT assay. It counts as functional. To be noted: MC2 155 ATCC 700084, 72 h.
Assay [3] has as its system Mycolicibacterium smegmatis MC2 155. Nature of the assay: Inhibition of multidrug resistance efflux pump in Mycobacterium smegmatis MC2 155 ATCC 700084 assessed as reduction in EtBr MIC at 62.5 mg/L by MTT assay relative to control. A general note: Tetrazolium dyes change colour on reduction, which living cells bring about.
Assay [4] concerns Mycolicibacterium smegmatis. The assay is described as follows: Antimicrobial activity against Mycobacterium smegmatis MC2 155 ATCC 700084 at 125 mg/L after 72 hrs by MTT assay in presence of EtBr. Format: functional.
For assay [5], the system named is Mycolicibacterium smegmatis MC2 155. Nature of the assay: Inhibition of multidrug resistance efflux pump in Mycobacterium smegmatis MC2 155 ATCC 700084 assessed as reduction in EtBr MIC at 125 mg/L by MTT assay relative to control.
For assay [6] the test system is unchanged. Nature of the assay: Inhibition of multidrug resistance efflux pump in Mycobacterium smegmatis MC2 155 ATCC 700084 assessed as EtBr accumulation at half concentration of MIC measured every 3 mins interval for 45 mins by fluorometric method. The essentials: (§1)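 Cells are grown in 7H9/OADC at 37 °C to OD600 0.8, then pelleted and exposed to EtBr with test compound. Verapamil, reserpine, CCCP and DMSO serve as controls. EtBr fluorescence (excitation 530 nm, emission 600 nm) is read every 3 min for 45 min in a microplate spectrofluorimeter. Test concentrations are fractions (1/2, 1/4, 1/8) of each compound's MIC.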

The test system is the same in assay [7]. The assay is described as follows: Inhibition of multidrug resistance efflux pump in Mycobacterium smegmatis MC2 155 ATCC 700084 assessed as EtBr accumulation at 31.5 mg/L measured every 3 mins interval for 45 mins by fluorometric method. The gist of the method: as §1
Assay [8] has the same test system. The assay is described as follows: Inhibition of multidrug resistance efflux pump in Mycobacterium smegmatis MC2 155 ATCC 700084 assessed as EtBr accumulation at 31.5 mg/L measured every 3 mins interval for 45 mins by spectrofluorometric method. The gist of the method: as §1
The test system is the same in assay [9]. The assay is described as follows: Inhibition of multidrug resistance efflux pump in Mycobacterium smegmatis MC2 155 ATCC 700084 assessed as reduction in EtBr MIC at 31.2 mg/L by MTT assay relative to control.
For assay [10], the system named is Mycolicibacterium smegmatis. Nature of the assay: Antimicrobial activity against Mycobacterium smegmatis MC2 155 ATCC 700084 at 31.2 mg/L after 72 hrs by MTT assay in presence of EtBr. Format: functional.
Assay [11] deals with Mycolicibacterium smegmatis MC2 155. The assay is described as follows: Inhibition of multidrug resistance efflux pump in Mycobacterium smegmatis MC2 155 ATCC 700084 assessed as EtBr accumulation at 128 mg/L measured every 3 mins interval for 45 mins by fluorometric method. The essentials: as §1
Assay [12] relates to Mycolicibacterium smegmatis. Nature of the assay: Antimicrobial activity against Mycobacterium smegmatis MC2 155 ATCC 700084 at 40 mg/L after 72 hrs by MTT assay in presence of EtBr. Format: functional.
Assay [13] concerns Mycolicibacterium smegmatis. Nature of the assay: Antimicrobial activity against Mycobacterium smegmatis MC2 155 ATCC 700084 at 80 mg/L after 72 hrs by MTT assay in presence of EtBr. Format: functional.
In assay [14] the test system is Mycolicibacterium smegmatis MC2 155. Nature of the assay: Inhibition of multidrug resistance efflux pump in Mycobacterium smegmatis MC2 155 ATCC 700084 assessed as reduction in EtBr MIC at 16 mg/L by MTT assay relative to control.
Assay [15] relates to Mycolicibacterium smegmatis. Nature of the assay: Antimicrobial activity against Mycobacterium smegmatis MC2 155 ATCC 700084 at 16 mg/L after 72 hrs by MTT assay in presence of EtBr. It counts as functional.
Assay [16] deals with Mycolicibacterium smegmatis MC2 155. The assay is described as follows: Inhibition of multidrug resistance efflux pump in Mycobacterium smegmatis MC2 155 ATCC 700084 assessed as EtBr accumulation at 12.5 mg/L measured every 3 mins interval for 45 mins by fluorometric method. The essentials:
as §1

Assay [17] shares this test system. Nature of the assay: Inhibition of multidrug resistance efflux pump in Mycobacterium smegmatis MC2 155 ATCC 700084 assessed as reduction in EtBr MIC at 250 mg/L by MTT assay relative to control.

Values after ≈ are worked out from the molar mass of the structure shown. Active and inactive are the calls of the source. The calls are words filed in the database; no cut-off is given here.

What is called MIC is the lowest concentration that inhibits growth of the organism. Regarding `COc1ccc(/C=C2\COc3c(ccc(O)c3OC)C2=O)cc1` [E-8-METHOXYBONDUCELLIN], in assay [1], the “fractional inhibitory concentration index (FICI)” value was found to be 1. In assay [2], this compound registered an MIC of 125 µg/mL (≈ 400 µM). In assay [3], the fold change (FC) is 2.
The corresponding values for `O=C1/C(=C/c2ccccc2Br)COc2cc(O)ccc21` are 1, 125 µg/mL (≈ 377 µM) and 2.
Consider `O=C1/C(=C/c2ccc(Cl)cc2)COc2cc(O)ccc21`, for which the “fractional inhibitory concentration index (FICI)” value in [4] is 0.75. In assay [2], this compound showed an MIC of 250 µg/mL (≈ 872 µM). The fold change (FC) in assay [5] was determined as 4. In assay [6], the result was Active.
As to `O=C1/C(=C/c2ccc(O)cc2)COc2cc(O)ccc21`, the “fractional inhibitory concentration index (FICI)” value in assay [1] is reported as 0.37; in [4], 0.56. Further, inhibition of growth in assay [2] (MIC) required 250 µg/mL (≈ 932 µM). Moreover, the values for the fold change (FC) in assay [3] and in assay [5] were 8 and 16, respectively. For the same compound, the outcome in assay [6] was Active.
Turning to `O=C1/C(=C/c2ccccc2F)COc2cc(O)ccc21`, in assay [1], the “fractional inhibitory concentration index (FICI)” value is listed as 0.75. In assay [2], this compound registered an MIC of 125 µg/mL (≈ 463 µM). Moreover, the result in [7], in assay [8] and in [6] was Active. In assay [3], the fold change (FC) turned out to be 4.
For the compound `O=C1/C(=C/c2ccc(F)cc2)COc2cc(O)ccc21`, the “fractional inhibitory concentration index (FICI)” value in [4] came out at 0.75. The compound further had an MIC in assay [2] of 250 µg/mL (≈ 925 µM). Moreover, the fold change (FC) in assay [5] was determined as 4. Further, the outcome in assay [6] was Active.
In [2], `CC[n+]1c(-c2ccccc2)c2cc(N)ccc2c2ccc(N)cc21.[Br-]` [HOMIDIUM BROMIDE] registered an MIC of 16 µg/mL.
Regarding `COc1cccc(/C=C2\COc3cc(O)ccc3C2=O)c1`, the “fractional inhibitory concentration index (FICI)” value in assay [4] is listed as 0.75. This compound displayed a minimum inhibitory concentration (MIC) in assay [2] of 500 µg/mL (≈ 1770 µM). In addition, the fold change (FC) in [5] worked out at 2.
The corresponding values for `O=C1/C(=C/c2cccc(Br)c2)COc2cc(O)ccc21` are 0.75, 500 µg/mL (≈ 1510 µM) and 2.
Take `O=C1/C(=C/c2ccccc2Cl)COc2cc(O)ccc21`: the “fractional inhibitory concentration index (FICI)” value in [1] worked out at 1. The minimum inhibitory concentration (MIC) in assay [2] stood at 125 µg/mL (≈ 436 µM). The fold change (FC) in [3] is 2.
The corresponding values for `COc1ccc(/C=C2\COc3c(ccc(O)c3O)C2=O)cc1` [INTRICATINOL] are 1, 125 µg/mL (≈ 419 µM) and 2.
Turning to `O=C1/C(=C/c2cccc(O)c2)COc2cc(O)ccc21`, the “fractional inhibitory concentration index (FICI)” value in [4] was determined as 0.5. Further, in assay [2], the MIC is 500 µg/mL (≈ 1860 µM). In addition, the fold change (FC) in assay [5] worked out at 4. Also, in assay [6], the result was Active.
As to `COc1ccc(/C=C2\COc3cc(O)ccc3C2=O)cc1` [BONDUCELLIN], the figures for the fold change (FC) in assay [9] and in assay [3] were 4 and 8, respectively. The figures for the “fractional inhibitory concentration index (FICI)” value in [1] and in [10] were 0.62 and 0.5, respectively. Moreover, the minimal inhibitory concentration (MIC) in assay [2] turned out to be 125 µg/mL (≈ 443 µM). In addition, the outcome in assay [6] was Active.
For the compound `COc1ccccc1/C=C1\COc2cc(O)ccc2C1=O`, the “fractional inhibitory concentration index (FICI)” value in assay [4] came out at 0.75. Moreover, in [2], the minimal inhibitory concentration (MIC) came out at 250 µg/mL (≈ 886 µM). In [5], the fold change (FC) was 4. In addition, the result in [6] was Active.
Take `C=CCOc1ccc(/C=C2\COc3cc(O)ccc3C2=O)cc1`: the “fractional inhibitory concentration index (FICI)” value in assay [4] is 0.75. The MIC in [2] came out at 250 µg/mL (≈ 811 µM). The fold change (FC) in assay [5] stood at 2.
In the same order, the values of `C=CCOc1ccccc1/C=C1\COc2cc(O)ccc2C1=O` are 0.75, 500 µg/mL (≈ 1620 µM) and 2.
The corresponding values for `O=C1/C(=C/c2ccc(C(F)(F)F)cc2)COc2cc(O)ccc21` are 0.75, 250 µg/mL (≈ 781 µM) and 4.
In the same order, the values of `O=C1/C(=C/c2cccc(Cl)c2)COc2cc(O)ccc21` are 1, 250 µg/mL (≈ 872 µM) and 2.
For `O=C1/C(=C/c2ccccc2)COc2cc(O)ccc21`, the “fractional inhibitory concentration index (FICI)” value in [1] and in assay [4] was 0.37 each time. For the same compound, the MIC in assay [2] came out at 500 µg/mL (≈ 1980 µM). In addition, the fold change (FC) in assay [3] came to 4; in assay [5], 8. For the same compound, the result in [6] was Active.
On to `COC(=O)[C@H]1[C@H]2C[C@@H]3c4[nH]c5cc(OC)ccc5c4CCN3C[C@H]2C[C@@H](OC(=O)c2cc(OC)c(OC)c(OC)c2)[C@@H]1OC` [RESERPINE], for which, in assay [11], the result was Active. For the same compound, the “fractional inhibitory concentration index (FICI)” value in [12] is reported as 0.4. This compound also displayed an MIC in [2] of 256 µg/mL (≈ 421 µM).
`O=C1/C(=C/c2ccc(Br)cc2)COc2cc(O)ccc21`: in [4], the “fractional inhibitory concentration index (FICI)” value stood at 0.75. Besides, it took 500 µg/mL (≈ 1510 µM) to inhibit growth in assay [2] (MIC). The fold change (FC) in assay [5] amounted to 2.
As for `COc1ccc(CCN(C)CCCC(C#N)(c2ccc(OC)c(OC)c2)C(C)C)cc1OC` (stereo not drawn), the “fractional inhibitory concentration index (FICI)” value in assay [12] was 0.63; in assay [13] it was 0.552. Also, the MIC in assay [2] was found to be 300 µg/mL (≈ 660 µM).
For `N#CC(C#N)=NNc1cccc(Cl)c1` [CARBONYL CYANIDE M-CHLOROPHENYLHYDRAZONE], in assay [14], the fold change (FC) is 2. Further, the lowest concentration to inhibit growth in assay [2] (MIC) was 25 µg/mL (≈ 122 µM). Besides, the “fractional inhibitory concentration index (FICI)” value in [15] turned out to be 1.14. The result in [16] was Active.
As to `COc1ccc(/C=C2\COc3cc(O)cc(O)c3C2=O)cc1`, the fold change (FC) in [3] was 2; in assay [17], 4.
With `C=CCOc1cccc(/C=C2\COc3cc(O)ccc3C2=O)c1`, the “fractional inhibitory concentration index (FICI)” value in assay [1] amounted to 0.5; in [4] it was 0.62. In addition, in assay [2], 250 µg/mL (≈ 811 µM) was the least that counted as inhibitory (MIC). Also, the outcome in assay [7], in assay [8] and in assay [6] was Active. Moreover, the fold change (FC) in [3] was found to be 4; in assay [5], 8.
Consider `O=C1/C(=C/c2cccc(F)c2)COc2cc(O)ccc21`, for which, in assay [4], the “fractional inhibitory concentration index (FICI)” value amounted to 0.75. In assay [2], this compound displayed an MIC of 250 µg/mL (≈ 925 µM). Also, the fold change (FC) in assay [5] came to 4. Also, in assay [6], the outcome was Active.
